# Screens: PubChem BioAssay, Broad Institute
# The list is not random: actives were taken first. Their share in the collection is about 2.5%.
# ERAP1 inh: inhibitors of human ERAP1 aminopeptidase; Q9NZ08; recombinant ERAP1, Leu-AMC fluorescence, 60 min; inhibition, % at 10.7 µM; hit rate 0.15% among 340,000; AID 652197;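 active means mean replicate inhibition of at least 30%, or all replicates individually reaching that 30% level; inactive means mean below 30% and not every replicate reaching it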;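 further: 0% = neutral control wells and 100% = L-leucinethiol positive control wells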
# E-selectin induc: induces E-selectin expression in human endothelial cells. hit rate 0.37% among 260,000. activation, % at 7.58 µM. AID 686992. HUVEC E-selectin immunofluorescence imaging; normalized: neutral wells 0, TNF-alpha wells 100;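 active means mean E-selectin-positive cell signal at least 10% of the positive control, reached in at least 60% of replicates, without over 20% cell loss; inconclusive means no rule given, readout overlaps actives, possibly toxicity-flagged; inactive means the rest, including those meeting only one limit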
#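 Assay system: HUVEC, human umbilical vein endothelial cells / Amount: 3,000 HUVEC/well / Controls: TNF-alpha positive control, DMSO neutral control / Compound dosing: single concentration / Medium: EGM-2 over gelatin coat / Evaluation: percent E-selectin-positive cells / Signal: immunofluorescence imaging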
# DENV2 CPE rescue: protects cells from dengue virus 2 cytopathic effect | DENV2-infected cells, cytopathic effect rescue, plate reader | CPE inhibition, % at 9.99 µM | hit rate 1.7% among 350,000 | AID 651640; in the data active means CPE inhibition above about 20%, passing the limit was not always enough; inconclusive means no clear call, values can overlap the other calls; tested in BHK-21 cells;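 further: 0% = median of neutral control wells and 100% = median of positive control wells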
# PglD DTNB: PglD (C. jejuni) enzyme inhibition; purified PglD enzyme, DTNB colorimetric CoA detection; inhibition, % at 12.5 µM; hit rate 0.098% among 360,000; AID 602405; in the data active means inhibition above about 16%, passing the limit was not always enough; inconclusive means no clear call, values can overlap the other calls
# SIRT5 block: blocks human SIRT5 desuccinylation of peptide | Purified SirT5, succinyl-peptide AMC, trypsin-coupled fluorescence | hit rate 1.1% among 330,000 | inhibition, % at 15 µM | AID 652115 | Q9NXA8; in the data active means inhibition above about 15%; inconclusive means no clear call, values can overlap the other calls
# An asterisk follows results filed as active; u = inconclusive; x = no result shown; ! = not confirmed by another sample.
SMILES,ERAP1 inh,E-selectin induc,DENV2 CPE rescue,PglD DTNB,SIRT5 block
CCCNC(=O)N[C@@H]1CC[C@@H](CCn2cc(C3CCCC3)nn2)O[C@H]1CO,0,0,33*,1,2
CCCCN(C(=O)c1ccc2c(c1)NC(=O)CS2)c1ccccc1,-4,x,94*,-3,-5
Cc1ccc(-c2cnc3c(c2)C(=O)N([C@H](C)CO)C[C@@H](C)[C@@H](CN(C)C(=O)c2ccccc2)O3)cc1,8,0,68*,0,-1
CN(C)C(=O)c1cccc(-c2ccc([C@@H]3[C@H]4CN(C(=O)C5CCCC5)CC(=O)N4[C@H]3CO)cc2)c1,-1,-1,1,x,0
O=C(NC(c1ccc(F)cc1)c1ccc2ccccc2n1)C1CCN(CCOc2ccc(Cl)cc2Cl)CC1 (stereo unspecified),-1,1,-1,-12,x
COc1ccc(CN(C)C[C@@H]2Oc3ccc(NC(=O)Nc4ccc(C(F)(F)F)cc4)cc3C(=O)N([C@@H](C)CO)C[C@H]2C)cc1,3,0,44*,-3,-6
O=C(CCCN1C(=O)C(=Cc2ccc3c(c2)OCO3)SC1=S)Nc1ccc(C(=O)O)c(O)c1,x,0,-12,6,34*
O=C(NC1CCCCC1)N[C@@H]1CC[C@H](CCNS(=O)(=O)c2ccc(F)cc2)O[C@H]1CO,-1,-1,0,3,0
Cc1cccc(CNC(=O)Cn2ccc3cc(S(=O)(=O)N4CCCC4)ccc32)c1,2,x,2,2,16*
COc1cccc(CNC(=O)CCn2ccc3cc(S(=O)(=O)N4CCCC4)ccc32)c1,1,x,-2,2,-4
CC(C)OC(=O)c1cccnc1N1CCN(c2cccc(Cl)c2)CC1,13,34*,-1,x,-4
O=S(=O)(Nc1cccc(F)c1)c1cccc2nsnc12,-2,1,8,-2,-1
Cc1ccc(S(=O)(=O)Nc2ccc3c(c2)C(=O)N([C@@H](C)CO)C[C@H](C)[C@H](CN(C)S(=O)(=O)c2ccccc2)OCCCC[C@@H](C)O3)cc1,0,0,-1,2,24*
CCN1CCN(c2ccc(S(=O)(=O)N3CCCCC3)cc2NC(=O)c2cccc(F)c2)CC1,2,2,-5,x,-2
Cc1ccc([C@H]2N[C@]3(CCCN(Cc4ccco4)C3=O)[C@H]3C(=O)N(C)C(=O)[C@@H]23)cc1,-1,x,60*,-3,-1
C[C@@H]1CN([C@H](C)CO)C(=O)c2cc(NS(=O)(=O)c3ccc(Cl)cc3)ccc2O[C@@H](C)CCCCO[C@H]1CN(C)Cc1ccc(C(F)(F)F)cc1,1,0,-3,3,10
O=C(CCCN1C(=O)/C(=C/c2ccccc2)SC1=S)Nc1ccc(C(=O)O)c(O)c1,15,x,-3,-3,46*
O=C(NCc1cccs1)c1cc(-c2cccc(Cl)c2)on1,x,x,x,6,x
Cc1ccc(CN2CC(=O)N3[C@@H](CO)[C@H](c4ccc(-c5ccccc5F)cc4)[C@@H]3C2)cc1,1,0,-13,x,15*
O=C(c1cccnc1)N1CCCCN2[C@H](CO)[C@@H](c3ccc(C#Cc4cccnc4)cc3)[C@H]2C1,x,0,25*,-3,x
O=C(O)c1ccc(CSc2nc3ccc(NC(=O)c4ccccc4C(=O)O)cc3s2)cc1,-3,x,2,-6,17*
CC(=O)N(C)Cc1ccc(C(=O)CCl)cc1,6,0,0,x,-4
COC(=O)[C@H](Cc1ccccc1)N1CC(C)(OC)O[C@@H](Cc2ccccc2)[C@H]1/C=C/C1CC1 (stereo partly specified),0,x,-5,3,4
COc1cc2c(cc1OC)C(c1c(Cl)cccc1Cl)NC(=O)C2 (stereo unspecified),-1,x,-2,2,26*
Cc1cc(OCc2cc(C(=O)NC(C)c3c(C)nn(C)c3C)no2)cc(C)c1Cl (stereo unspecified),0,0,-6,0,18*
SMILES,ERAP1 inh,E-selectin induc,DENV2 CPE rescue,PglD DTNB,SIRT5 block
COc1ccc2c(CC(=O)NNC(=O)c3cccs3)coc2c1,-1,0,0,0,-1
O=C(C[C@H]1CC[C@@H]2[C@H](COC[C@H](O)CN2Cc2cccc(C(F)(F)F)c2)O1)NCc1ccc(F)cc1,-1,0,-11,-1,1
COc1ccc(NC(=O)Nc2ccc3c(c2)C(=O)N([C@H](C)CO)C[C@H](C)[C@@H](CN(C)Cc2ccncc2)O3)cc1,1,170*,6,2,-3
N#C[C@@H]1[C@H](c2ccccc2C2=CCCC2)[C@H](CO)N1C(=O)NC1CCCC1,0,0,2,x,4
O=C(COC(=O)/C=C/c1ccc(S(=O)(=O)N2CCOCC2)cc1)NCc1ccc(Cl)cc1,0,1,5,-4,25*
CO[C@@H]1CN(C)C(=O)c2cc(NC(=O)c3ccc(Oc4ccccc4)cc3)ccc2OC[C@H](C)NC[C@H]1C,9,0,0,4,100*
CCCCNC(=O)c1onc(CSc2cccc(OC)c2)c1C(=O)NCCCC,-2,0,u,-2,x
CN(C)S(=O)(=O)c1ccc(Cl)c(C(=O)Nc2nc3ccccc3[nH]2)c1,-1,30*,4,0,9
C[C@@H]1CN([C@H](C)CO)C(=O)Cc2cc(NS(=O)(=O)c3ccc(Cl)cc3)ccc2O[C@@H]1CN(C)CC1CCCCC1,-5,-9,49*,-2,x
O=C(CN1CCOCC1)N1CCCCN2[C@H](C1)[C@H](c1ccc(-c3ccccc3)cc1)[C@@H]2CO,1,0,4,2,21*
CN(C)C(=O)c1ccc(-c2ccc([C@H]3[C@H]4CN(CCC(F)(F)F)CCCCN4[C@H]3CO)cc2)cc1,2,0,u,3,5
Cn1c(=O)c2nc(Cl)c(-c3ccccc3)nc2n(C)c1=O,4,x,55*,x,x
CCCC(CCC(=O)Nc1cccc([N+](=O)[O-])c1)C(=O)O (stereo unspecified),-5,4,1,-1,0
COc1ccc([C@H]2/C=C\CN(C(=O)c3ccc(C)cc3)[C@@H](C)C(=O)N2Cc2ccc(F)cc2)cc1,x,0,125*,3,x
C[C@H]1CCCCO[C@@H](CN(C)C(=O)NC2CCCCC2)[C@@H](C)CN([C@@H](C)CO)C(=O)c2cc(NS(=O)(=O)c3ccccc3)ccc2O1,3,0,30*,0,0
CO[C@@H]1CN(C)C(=O)c2ccc(NC(=O)NC(C)C)cc2OC[C@@H](C)N(Cc2ccccc2)C[C@@H]1C,-3,0,7,1,18*
O=C(NCc1ccc(F)cc1)c1cc(C2CCCCN2C(=O)CCCc2ccccc2)on1 (stereo unspecified),0,83*,9,4,x
Cc1ccc(S(=O)(=O)Nc2ccc3c(c2)CC(=O)N([C@H](C)CO)C[C@H](C)[C@@H](CN(C)C(=O)Nc2ccccc2)O3)cc1,0,x,-8,0,2
